We go through two compounds from ChEMBL document CHEMBL3352121, “Modulation of Activity Profiles for Largazole-Based HDAC Inhibitors through Alteration of Prodrug Properties” (ACS Med Chem Lett, 2014).

In experiment [1] the target is T1, Polyamine deacetylase HDAC10 (Homo sapiens, UniProt Q969S8).
T1 sequence (Q969S8 whole entry): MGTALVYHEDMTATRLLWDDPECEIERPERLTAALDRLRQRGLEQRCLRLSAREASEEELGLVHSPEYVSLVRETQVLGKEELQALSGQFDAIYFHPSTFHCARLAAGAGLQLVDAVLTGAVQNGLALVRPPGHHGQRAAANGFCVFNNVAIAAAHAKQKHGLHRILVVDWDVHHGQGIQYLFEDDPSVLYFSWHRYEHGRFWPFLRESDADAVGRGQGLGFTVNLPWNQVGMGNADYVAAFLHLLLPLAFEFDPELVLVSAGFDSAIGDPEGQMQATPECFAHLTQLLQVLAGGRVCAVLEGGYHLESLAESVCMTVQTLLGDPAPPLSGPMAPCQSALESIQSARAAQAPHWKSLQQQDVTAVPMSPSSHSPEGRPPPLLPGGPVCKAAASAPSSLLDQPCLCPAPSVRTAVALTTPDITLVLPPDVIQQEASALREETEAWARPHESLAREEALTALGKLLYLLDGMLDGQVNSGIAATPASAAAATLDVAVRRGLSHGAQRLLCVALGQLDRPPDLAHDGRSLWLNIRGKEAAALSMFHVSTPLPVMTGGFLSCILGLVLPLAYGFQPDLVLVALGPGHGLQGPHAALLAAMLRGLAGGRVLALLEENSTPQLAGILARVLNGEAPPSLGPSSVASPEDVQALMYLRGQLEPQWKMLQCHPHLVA
The experiment can be described thus: Inhibition of HDAC10 (unknown origin) incubated for 30 mins in presence of BSA and DTT by fluorescence assay. The procedure, abridged: (§1)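 Purified HDAC isoforms were tested up to a maximum of 1 μM. IC50 values are averages of duplicate experiments. Disulfide compounds were pretreated with DTT to reduce the disulfide bond.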

Experiment [2] can be described thus: Antiproliferative activity against human HCT116 cells after 48 hrs in presence of DTT by MTT assay. The experiment is classed as functional, cell-based. Conditions: HCT-116, 48 h; call rule not given here. The procedure, abridged: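 Disulfide compounds were pretreated with DTT to reduce the disulfide bond before testing.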
For experiment [3], the target named is Histone deacetylase (Homo sapiens) (UniProt Q13547+O15379+Q9UBN7+Q92769+Q9UQL6+Q8WUI4+Q9BY41+Q96DB2+P56524+Q9UKV0+Q969S8). The experiment can be described thus: Inhibition of HDAC in human HCT116 cells assessed as increase in histone H3 (Lys9/14) hyperacetylation after 8 to 24 hrs by immunoblotting method. The experiment is classed as cell-based. The following applies: HCT-116. The method, boiled down:
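HCT116 cells were treated across a dose range. Cellular HDAC inhibition was read as histone H3 (Lys9/14) hyperacetylation by immunoblot at 8 and 24 h post-treatment.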

The target of experiment [4] is T2, Histone deacetylase 9 (Homo sapiens, UniProt Q9UKV0). Description: Inhibition of HDAC9 (unknown origin) at 1 uM incubated for 30 mins in presence of BSA and DTT by fluorescence assay. The method, boiled down: as §1
T2 sequence (Q9UKV0 whole entry): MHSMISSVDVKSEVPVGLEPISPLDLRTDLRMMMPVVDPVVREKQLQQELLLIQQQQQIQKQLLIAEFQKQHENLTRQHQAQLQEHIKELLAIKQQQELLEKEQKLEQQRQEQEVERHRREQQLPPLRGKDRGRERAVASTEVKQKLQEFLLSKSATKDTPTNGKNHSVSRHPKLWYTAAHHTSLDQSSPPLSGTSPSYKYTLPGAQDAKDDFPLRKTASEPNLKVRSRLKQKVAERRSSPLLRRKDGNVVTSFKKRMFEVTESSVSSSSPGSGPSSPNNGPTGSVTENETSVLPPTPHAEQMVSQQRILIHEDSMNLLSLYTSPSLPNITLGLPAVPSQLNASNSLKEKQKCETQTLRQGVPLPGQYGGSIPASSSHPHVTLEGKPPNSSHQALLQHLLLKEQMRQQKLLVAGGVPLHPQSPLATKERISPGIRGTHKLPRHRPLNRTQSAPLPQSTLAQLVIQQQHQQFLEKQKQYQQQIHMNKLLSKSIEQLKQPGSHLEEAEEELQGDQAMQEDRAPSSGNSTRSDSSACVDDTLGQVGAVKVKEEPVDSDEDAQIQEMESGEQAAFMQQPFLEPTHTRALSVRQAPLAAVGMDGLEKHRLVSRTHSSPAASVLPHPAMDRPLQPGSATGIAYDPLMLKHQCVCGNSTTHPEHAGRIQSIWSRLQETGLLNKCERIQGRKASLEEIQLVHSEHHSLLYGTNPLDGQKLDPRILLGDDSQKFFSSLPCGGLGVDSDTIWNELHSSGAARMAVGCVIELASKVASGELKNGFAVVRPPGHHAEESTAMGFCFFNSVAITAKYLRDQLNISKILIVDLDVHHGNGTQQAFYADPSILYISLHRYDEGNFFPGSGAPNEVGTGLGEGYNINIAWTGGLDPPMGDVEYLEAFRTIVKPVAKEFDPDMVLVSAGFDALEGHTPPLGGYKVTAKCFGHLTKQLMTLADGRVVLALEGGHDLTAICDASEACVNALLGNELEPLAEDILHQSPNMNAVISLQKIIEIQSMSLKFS
Experiment [5] deals with T3, Histone deacetylase 8 (Homo sapiens) (UniProt Q9BY41).
T3 sequence (whole entry): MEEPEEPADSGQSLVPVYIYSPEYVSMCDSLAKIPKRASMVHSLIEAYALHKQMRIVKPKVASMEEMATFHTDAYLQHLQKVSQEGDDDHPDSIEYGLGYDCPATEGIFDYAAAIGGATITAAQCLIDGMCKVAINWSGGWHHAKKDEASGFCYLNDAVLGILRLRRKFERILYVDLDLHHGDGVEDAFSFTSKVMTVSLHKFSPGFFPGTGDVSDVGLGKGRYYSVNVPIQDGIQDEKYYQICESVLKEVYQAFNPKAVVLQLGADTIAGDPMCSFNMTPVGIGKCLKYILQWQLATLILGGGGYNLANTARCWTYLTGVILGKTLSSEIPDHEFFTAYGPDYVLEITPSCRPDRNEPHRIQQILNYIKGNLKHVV
Description: Inhibition of HDAC8 (unknown origin) at 1 uM incubated for 30 mins in presence of BSA and DTT by fluorescence assay. The procedure, abridged: as §1

Experiment [6] concerns the target Histone deacetylase 5 (Homo sapiens, UniProt Q9UQL6). The experiment can be described thus: Inhibition of HDAC5 (unknown origin) at 1 uM incubated for 30 mins in presence of BSA and DTT by fluorescence assay. The method, boiled down:
as §1

In experiment [7] the target is Histone deacetylase 4 (Homo sapiens, UniProt P56524). The experiment can be described thus: Inhibition of HDAC4 (unknown origin) at 1 uM incubated for 30 mins in presence of BSA and DTT by fluorescence assay. The procedure, abridged:
as §1

Experiment [8] has as its target T2, Histone deacetylase 9. The experiment can be described thus: Inhibition of HDAC9 (unknown origin) incubated for 30 mins in presence of BSA and DTT by fluorescence assay. The procedure, abridged: as §1
Experiment [9] deals with T4, Protein deacetylase HDAC6 (Homo sapiens, UniProt Q9UBN7).
T4 sequence (Q9UBN7 whole entry): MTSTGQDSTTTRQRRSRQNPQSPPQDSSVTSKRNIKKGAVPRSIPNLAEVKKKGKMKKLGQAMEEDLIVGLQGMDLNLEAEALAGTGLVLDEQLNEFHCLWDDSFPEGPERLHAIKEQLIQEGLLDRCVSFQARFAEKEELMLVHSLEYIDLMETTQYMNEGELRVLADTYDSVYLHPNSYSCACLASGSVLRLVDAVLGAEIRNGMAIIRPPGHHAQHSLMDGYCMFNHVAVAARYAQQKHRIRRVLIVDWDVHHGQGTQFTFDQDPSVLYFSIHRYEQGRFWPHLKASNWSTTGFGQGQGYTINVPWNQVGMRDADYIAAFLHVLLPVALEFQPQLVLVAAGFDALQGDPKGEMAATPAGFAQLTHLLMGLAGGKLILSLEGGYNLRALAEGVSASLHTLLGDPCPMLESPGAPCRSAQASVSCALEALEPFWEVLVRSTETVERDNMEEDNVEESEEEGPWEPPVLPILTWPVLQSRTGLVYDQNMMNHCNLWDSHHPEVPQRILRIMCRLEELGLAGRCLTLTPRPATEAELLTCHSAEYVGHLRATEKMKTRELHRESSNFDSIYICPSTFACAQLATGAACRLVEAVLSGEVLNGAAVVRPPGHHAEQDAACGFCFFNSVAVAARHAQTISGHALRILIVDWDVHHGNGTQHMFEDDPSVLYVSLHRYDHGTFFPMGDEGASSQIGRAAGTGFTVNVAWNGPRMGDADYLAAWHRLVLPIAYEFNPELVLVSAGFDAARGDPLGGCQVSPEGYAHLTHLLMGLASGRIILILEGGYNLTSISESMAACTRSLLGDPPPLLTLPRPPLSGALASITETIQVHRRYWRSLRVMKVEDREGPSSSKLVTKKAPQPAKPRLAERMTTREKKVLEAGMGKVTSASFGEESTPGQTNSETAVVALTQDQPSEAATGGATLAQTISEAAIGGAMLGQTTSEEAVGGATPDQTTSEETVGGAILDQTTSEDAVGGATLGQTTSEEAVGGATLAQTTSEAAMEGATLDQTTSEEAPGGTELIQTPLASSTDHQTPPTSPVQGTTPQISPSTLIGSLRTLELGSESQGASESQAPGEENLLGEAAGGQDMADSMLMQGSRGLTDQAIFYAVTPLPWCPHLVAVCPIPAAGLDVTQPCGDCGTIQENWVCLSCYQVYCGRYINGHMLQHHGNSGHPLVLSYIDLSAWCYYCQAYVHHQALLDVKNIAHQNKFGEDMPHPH
The experiment can be described thus: Inhibition of HDAC6 (unknown origin) incubated for 30 mins in presence of BSA and DTT by fluorescence assay. The procedure, abridged:
as §1

SMILES strings stand for the structures.

Chain of Histone deacetylase 5 (Q9UQL6 whole entry): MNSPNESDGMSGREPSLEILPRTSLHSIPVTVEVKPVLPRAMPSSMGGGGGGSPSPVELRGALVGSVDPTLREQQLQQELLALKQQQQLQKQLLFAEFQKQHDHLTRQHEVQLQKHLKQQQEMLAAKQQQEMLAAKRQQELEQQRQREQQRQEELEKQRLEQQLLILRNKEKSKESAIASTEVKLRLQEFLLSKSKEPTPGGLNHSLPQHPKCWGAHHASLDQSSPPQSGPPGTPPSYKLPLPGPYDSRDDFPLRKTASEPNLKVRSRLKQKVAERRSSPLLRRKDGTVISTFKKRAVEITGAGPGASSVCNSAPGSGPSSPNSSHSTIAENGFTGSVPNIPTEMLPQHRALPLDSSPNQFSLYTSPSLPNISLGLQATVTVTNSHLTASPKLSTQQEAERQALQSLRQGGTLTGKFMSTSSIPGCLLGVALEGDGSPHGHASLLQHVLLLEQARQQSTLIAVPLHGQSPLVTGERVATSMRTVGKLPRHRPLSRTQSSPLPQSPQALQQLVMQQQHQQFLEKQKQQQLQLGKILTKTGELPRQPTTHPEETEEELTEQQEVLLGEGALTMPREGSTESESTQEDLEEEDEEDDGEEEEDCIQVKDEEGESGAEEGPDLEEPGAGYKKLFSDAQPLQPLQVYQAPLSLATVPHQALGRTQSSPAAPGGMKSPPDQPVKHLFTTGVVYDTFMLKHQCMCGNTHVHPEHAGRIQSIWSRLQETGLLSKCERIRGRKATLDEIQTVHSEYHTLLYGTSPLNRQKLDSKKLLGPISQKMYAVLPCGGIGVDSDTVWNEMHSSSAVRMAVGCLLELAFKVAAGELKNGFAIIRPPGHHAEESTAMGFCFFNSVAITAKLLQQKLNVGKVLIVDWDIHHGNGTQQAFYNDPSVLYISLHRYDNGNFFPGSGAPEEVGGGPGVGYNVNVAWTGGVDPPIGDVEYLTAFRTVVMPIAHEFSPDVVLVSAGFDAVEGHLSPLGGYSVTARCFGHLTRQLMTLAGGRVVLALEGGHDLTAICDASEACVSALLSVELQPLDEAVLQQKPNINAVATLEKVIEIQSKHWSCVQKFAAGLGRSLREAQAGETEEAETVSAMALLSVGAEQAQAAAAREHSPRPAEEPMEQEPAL
Chain of Histone deacetylase 4 (P56524 whole entry): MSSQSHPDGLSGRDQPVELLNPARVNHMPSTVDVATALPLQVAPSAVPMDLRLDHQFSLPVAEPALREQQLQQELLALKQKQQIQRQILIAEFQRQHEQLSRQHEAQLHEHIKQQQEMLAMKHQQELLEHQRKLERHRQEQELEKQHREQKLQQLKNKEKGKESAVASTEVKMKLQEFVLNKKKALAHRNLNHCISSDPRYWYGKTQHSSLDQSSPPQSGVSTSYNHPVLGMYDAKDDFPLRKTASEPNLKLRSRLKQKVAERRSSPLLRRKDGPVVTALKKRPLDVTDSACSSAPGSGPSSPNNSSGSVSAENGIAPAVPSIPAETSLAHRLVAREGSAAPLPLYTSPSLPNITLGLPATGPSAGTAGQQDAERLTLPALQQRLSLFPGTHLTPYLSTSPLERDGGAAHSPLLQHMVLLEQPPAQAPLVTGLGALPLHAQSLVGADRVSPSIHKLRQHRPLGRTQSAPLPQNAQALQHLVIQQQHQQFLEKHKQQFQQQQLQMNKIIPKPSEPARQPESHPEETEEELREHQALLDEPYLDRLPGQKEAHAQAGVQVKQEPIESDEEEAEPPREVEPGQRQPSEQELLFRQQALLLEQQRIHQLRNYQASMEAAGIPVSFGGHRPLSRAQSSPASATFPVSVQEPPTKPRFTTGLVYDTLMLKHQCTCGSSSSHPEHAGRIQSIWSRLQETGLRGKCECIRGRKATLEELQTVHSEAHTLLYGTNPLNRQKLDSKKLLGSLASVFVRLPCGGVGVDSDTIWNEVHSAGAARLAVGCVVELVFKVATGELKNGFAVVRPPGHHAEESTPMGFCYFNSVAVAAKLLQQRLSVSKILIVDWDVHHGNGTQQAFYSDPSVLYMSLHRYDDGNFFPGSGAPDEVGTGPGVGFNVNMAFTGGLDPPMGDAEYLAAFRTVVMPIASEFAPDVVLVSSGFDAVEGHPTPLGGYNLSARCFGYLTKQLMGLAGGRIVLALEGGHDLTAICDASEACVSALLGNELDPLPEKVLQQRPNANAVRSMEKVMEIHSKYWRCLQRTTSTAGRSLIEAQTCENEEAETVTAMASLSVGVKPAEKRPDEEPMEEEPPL

Regarding `CC(C)[C@@H]1NC(=O)[C@]2(C)CSC(=N2)c2csc(n2)CNC(=O)C[C@@H](/C=C/CCSSC[C@H](NC(=O)OC(C)(C)C)C(=O)OC(C)(C)C)OC1=O`, the IC50 is 0.0005 µM in experiment [1], 0.013 µM in experiment [2], “Not Active” in [8] and 0.135 µM in experiment [9]. In addition, the inhibition entry in [3] is “Dose-dependent effect”; in experiment [4], below 20%; in experiment [5], 35%; in [6], below 20%; in experiment [7] it was below 20%.
As to `CC(C)[C@@H]1NC(=O)[C@]2(C)CSC(=N2)c2csc(n2)CNC(=O)C[C@@H](/C=C/CCSSCC/C=C/[C@@H]2CC(=O)NCc3nc(cs3)C3=N[C@@](C)(CS3)C(=O)N[C@@H](C(C)C)C(=O)O2)OC1=O`, the IC50 was 0.0002 µM in experiment [1], 0.012 µM in experiment [2], “Not Active” in [8] and 0.061 µM in experiment [9]. Moreover, the inhibition entry in experiment [3] is “Dose-dependent effect”; in experiment [4], below 20%; in experiment [5] it was 40%; in [6], below 20%; in experiment [7], below 20%.
